How the values were obtained:
Assay type in all cases: functional
[1] = tested on: Pseudomonas aeruginosa; assay: Antimicrobial activity against Pseudomonas aeruginosa 10-12 after 18-24 hrs by two-fold serial dilution method
Procedure, shortened: (§1)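 Agar-medium twofold serial dilution against Gram-positive and Gram-negative strains; MIC taken as the lowest compound concentration giving complete inhibition of bacterial growth after incubation at 35 °C for 18-24 h.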

[2] = tested on: Staphylococcus epidermidis; assay: Antimicrobial activity against extended spectrum beta-lactamases-producing methicillin-sensitive Staphylococcus epidermidis 10-11 after 18-24 hrs by two-fold serial dilution method; procedure, shortened: as §1
[3] = tested on: Escherichia coli; assay: Antimicrobial activity against extended spectrum beta-lactamases-producing Escherichia coli 10-4 after 18-24 hrs by two-fold serial dilution method; procedure, shortened: as §1
[4] = tested on: Klebsiella pneumoniae; assay: Antimicrobial activity against Klebsiella pneumoniae 10-4 after 18-24 hrs by two-fold serial dilution method; procedure, shortened: as §1
[5] = tested on: Staphylococcus aureus; assay: Antimicrobial activity against extended spectrum beta-lactamases-producing methicillin-sensitive Staphylococcus aureus 10-14 after 18-24 hrs by two-fold serial dilution method; procedure, shortened: as §1
[6] = tested on: Pseudomonas aeruginosa; assay: Antimicrobial activity against extended spectrum beta-lactamases-producing Pseudomonas aeruginosa 10-20 after 18-24 hrs by two-fold serial dilution method; procedure, shortened: as §1
[7] = tested on: Pseudomonas aeruginosa; assay: Antimicrobial activity against extended spectrum beta-lactamases-producing Pseudomonas aeruginosa 10-9 after 18-24 hrs by two-fold serial dilution method; procedure, shortened: as §1
[8] = tested on: Enterococcus faecalis; assay: Antimicrobial activity against Enterococcus faecalis 10-5 after 18-24 hrs by two-fold serial dilution method; procedure, shortened: as §1
[9] = tested on: Staphylococcus epidermidis; assay: Antimicrobial activity against extended spectrum beta-lactamases-producing methicillin-resistant Staphylococcus epidermidis 10-13 after 18-24 hrs by two-fold serial dilution method
Procedure, shortened: (§2)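 Agar twofold serial dilution MIC against clinical isolates. MIC was taken as the lowest concentration giving complete inhibition of bacterial growth after incubation at 35 °C for 18-24 h.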

[10] = tested on: Klebsiella pneumoniae; assay: Antimicrobial activity against extended spectrum beta-lactamases-producing Klebsiella pneumoniae 10-1 after 18-24 hrs by two-fold serial dilution method; procedure, shortened: as §1
[11] = tested on: Enterococcus faecalis; assay: Antimicrobial activity against Enterococcus faecalis 10-6 after 18-24 hrs by two-fold serial dilution method; procedure, shortened: as §1
[12] = tested on: Klebsiella pneumoniae; assay: Antimicrobial activity against extended spectrum beta-lactamases-producing Klebsiella pneumoniae 10-3 after 18-24 hrs by two-fold serial dilution method; procedure, shortened: as §1
[13] = tested on: Escherichia coli; assay: Antimicrobial activity against Escherichia coli 10-1 after 18-24 hrs by two-fold serial dilution method; procedure, shortened: as §1
[14] = tested on: Klebsiella pneumoniae; assay: Antimicrobial activity against Klebsiella pneumoniae 10-2 after 18-24 hrs by two-fold serial dilution method; procedure, shortened: as §1
[15] = tested on: Pseudomonas aeruginosa; assay: Antimicrobial activity against extended spectrum beta-lactamases-producing Pseudomonas aeruginosa 10-18 after 18-24 hrs by two-fold serial dilution method; procedure, shortened: as §1
[16] = tested on: Pseudomonas aeruginosa; assay: Antimicrobial activity against extended spectrum beta-lactamases-producing Pseudomonas aeruginosa 10-15 after 18-24 hrs by two-fold serial dilution method; procedure, shortened: as §1
[17] = tested on: Staphylococcus epidermidis; assay: Antimicrobial activity against extended spectrum beta-lactamases-producing methicillin-resistant Staphylococcus epidermidis 10-10 after 18-24 hrs by two-fold serial dilution method; procedure, shortened: as §2
[18] = tested on: Klebsiella pneumoniae; assay: Antimicrobial activity against extended spectrum beta-lactamases-producing Klebsiella pneumoniae 10-2 after 18-24 hrs by two-fold serial dilution method; procedure, shortened: as §1
[19] = tested on: Enterococcus faecalis; assay: Antimicrobial activity against Enterococcus faecalis 10-7 after 18-24 hrs by two-fold serial dilution method; procedure, shortened: as §1
[20] = tested on: Staphylococcus aureus; assay: Antimicrobial activity against extended spectrum beta-lactamases-producing methicillin-sensitive Staphylococcus aureus 10-13 after 18-24 hrs by two-fold serial dilution method; procedure, shortened: as §1
[21] = tested on: Escherichia coli; assay: Antimicrobial activity against extended spectrum beta-lactamases-producing Escherichia coli 10-3 after 18-24 hrs by two-fold serial dilution method; procedure, shortened: as §1
[22] = tested on: Escherichia coli; assay: Antimicrobial activity against Escherichia coli 10-2 after 18-24 hrs by two-fold serial dilution method; procedure, shortened: as §1
[23] = tested on: Staphylococcus aureus; assay: Antimicrobial activity against Staphylococcus aureus ATCC […] after 18-24 hrs by two-fold serial dilution method; procedure, shortened: as §1
[24] = tested on: Escherichia coli; assay: Antimicrobial activity against Escherichia coli 10-3 after 18-24 hrs by two-fold serial dilution method; procedure, shortened: as §1
[25] = tested on: Staphylococcus aureus; assay: Antimicrobial activity against extended spectrum beta-lactamases-producing methicillin-resistant Staphylococcus aureus 10-15 after 18-24 hrs by two-fold serial dilution method; procedure, shortened: as §2
[26] = tested on: Pseudomonas aeruginosa; assay: Antimicrobial activity against extended spectrum beta-lactamases-producing Pseudomonas aeruginosa 10-5 after 18-24 hrs by two-fold serial dilution method; procedure, shortened: as §1
[27] = tested on: Streptococcus pneumoniae; assay: Antimicrobial activity against extended spectrum beta-lactamases-producing Streptococcus pneumoniae 10-1 after 18-24 hrs by two-fold serial dilution method; procedure, shortened: as §1
[28] = tested on: Staphylococcus aureus; assay: Antimicrobial activity against extended spectrum beta-lactamases-producing methicillin-resistant Staphylococcus aureus 10-11 after 18-24 hrs by two-fold serial dilution method; procedure, shortened: as §2
[29] = tested on: Klebsiella pneumoniae; assay: Antimicrobial activity against Klebsiella pneumoniae 10-3 after 18-24 hrs by two-fold serial dilution method; procedure, shortened: as §1
[30] = tested on: Enterococcus faecium; assay: Antimicrobial activity against Enterococcus faecium 10-5 after 18-24 hrs by two-fold serial dilution method; procedure, shortened: as §1
[31] = tested on: Staphylococcus epidermidis; assay: Antimicrobial activity against extended spectrum beta-lactamases-producing methicillin-sensitive Staphylococcus epidermidis 10-15 after 18-24 hrs by two-fold serial dilution method; procedure, shortened: as §1
[32] = tested on: Escherichia coli; assay: Antimicrobial activity against Escherichia coli ATCC 25922 after 18-24 hrs by two-fold serial dilution method; procedure, shortened: as §1
[33] = tested on: Staphylococcus epidermidis; assay: Antimicrobial activity against extended spectrum beta-lactamases-producing methicillin-sensitive Staphylococcus epidermidis 10-13 after 18-24 hrs by two-fold serial dilution method; procedure, shortened: as §1
[34] = tested on: Escherichia coli; assay: Antimicrobial activity against extended spectrum beta-lactamases-producing Escherichia coli 10-2 after 18-24 hrs by two-fold serial dilution method; procedure, shortened: as §1
[35] = tested on: Streptococcus pneumoniae; assay: Antimicrobial activity against extended spectrum beta-lactamases-producing Streptococcus pneumoniae 10-4 after 18-24 hrs by two-fold serial dilution method; procedure, shortened: as §1
[36] = tested on: Enterococcus faecium; assay: Antimicrobial activity against Enterococcus faecium 10-9 after 18-24 hrs by two-fold serial dilution method; procedure, shortened: as §1

| Structure (SMILES) | MIC [1] [µg/mL] | MIC [2] [µg/mL] | MIC [4] [µg/mL] | MIC [5] [µg/mL] | MIC [6] [µg/mL] | MIC [7] [µg/mL] | MIC [8] [µg/mL] | MIC [9] [µg/mL] | MIC [10] [µg/mL] | MIC [11] [µg/mL] | MIC [12] [µg/mL] | MIC [13] [µg/mL] | MIC [14] [µg/mL] | MIC [16] [µg/mL] | MIC [17] [µg/mL] | MIC [18] [µg/mL] | MIC [19] [µg/mL] | MIC [20] [µg/mL] | MIC [21] [µg/mL] | MIC [22] [µg/mL] | other results |
| --- | --- | --- | --- | --- | --- | --- | --- | --- | --- | --- | --- | --- | --- | --- | --- | --- | --- | --- | --- | --- | --- |
| CS(=O)(=O)O.NCC1CN(c2nc3c(cc2F)c(=O)c(C(=O)O)cn3C2CC2)C/C1=N\OCc1ccc2c(c1)OCO2 (racemic) | 0.06 | 2 | > 128 | 0.03 | 0.25 | 4 | 0.5 | 0.5 | 128 | 2 | 128 | 32 | 2 | 4 | 1 | > 128 | 1 | 0.5 | 16 | 2 | MIC [3]: 2 µg/mL; MIC [15]: 2 µg/mL; MIC [23]: 0.06 µg/mL; MIC [24]: 8 µg/mL; MIC [25]: 0.5 µg/mL; MIC [26]: 8 µg/mL; MIC [27]: 1 µg/mL; MIC [28]: 1 µg/mL; MIC [29]: 2 µg/mL; MIC [30]: 4 µg/mL; MIC [31]: 4 µg/mL; MIC [32]: 0.125 µg/mL; MIC [33]: 1 µg/mL; MIC [34]: > 128 µg/mL; MIC [35]: 2 µg/mL; MIC [36]: 4 µg/mL |
| CS(=O)(=O)O.Cc1ccc(CO/N=C2\CN(c3nc4c(cc3F)c(=O)c(C(=O)O)cn4C3CC3)CC2CN)cc1C (racemic) | 4 | 0.25 | > 128 | < 0.008 | 8 | 4 | 0.5 | 1 | > 128 | 4 | > 128 | 64 | > 128 | 8 | 1 | > 128 | 4 | 0.06 | > 128 | 8 | MIC [3]: 8 µg/mL; MIC [15]: 16 µg/mL; MIC [23]: 0.008 µg/mL; MIC [24]: 8 µg/mL; MIC [25]: 0.25 µg/mL; MIC [26]: 4 µg/mL; MIC [27]: 0.125 µg/mL; MIC [28]: 2 µg/mL; MIC [29]: 8 µg/mL; MIC [30]: 8 µg/mL; MIC [31]: 1 µg/mL; MIC [32]: 0.015 µg/mL; MIC [33]: 8 µg/mL; MIC [34]: > 128 µg/mL; MIC [35]: 0.5 µg/mL; MIC [36]: 8 µg/mL |
| CS(=O)(=O)O.NCC1CN(c2nc3c(cc2F)c(=O)c(C(=O)O)cn3C2CC2)C/C1=N\OCc1cc2c(cc1[N+](=O)[O-])OCO2 (racemic) | 8 | 0.25 | > 128 | 0.25 | 4 | 4 | 4 | 1 | > 128 | 32 | > 128 | > 128 | > 128 | 8 | 2 | > 128 | 8 | 0.25 | 32 | 8 | MIC [3]: 8 µg/mL; MIC [15]: 4 µg/mL; MIC [23]: 0.008 µg/mL; MIC [24]: 32 µg/mL; MIC [25]: 2 µg/mL; MIC [26]: 8 µg/mL; MIC [28]: 4 µg/mL; MIC [29]: 8 µg/mL; MIC [30]: 16 µg/mL; MIC [31]: 2 µg/mL; MIC [32]: 0.008 µg/mL; MIC [33]: 8 µg/mL; MIC [34]: > 128 µg/mL; MIC [35]: 2 µg/mL; MIC [36]: 8 µg/mL |
| C[C@H]1COc2c(N3CCN(C)CC3)c(F)cc3c(=O)c(C(=O)O)cn1c23.C[C@H]1COc2c(N3CCN(C)CC3)c(F)cc3c(=O)c(C(=O)O)cn1c23.O [LEVOFLOXACIN] | 0.25 | 128 | 32 | 0.25 | 0.25 | 0.25 | 8 | 4 | 8 | 64 | 8 | 4 | 32 | 0.5 | 8 | 8 | 16 | 0.5 | 8 | 0.25 | MIC [23]: 0.25 µg/mL; MIC [24]: 4 µg/mL; MIC [25]: 16 µg/mL; MIC [26]: 0.25 µg/mL; MIC [28]: 32 µg/mL; MIC [30]: 32 µg/mL; MIC [31]: 128 µg/mL; MIC [32]: < 0.008 µg/mL; MIC [33]: 4 µg/mL; MIC [34]: 16 µg/mL; MIC [36]: 32 µg/mL |

Reference: ChEMBL document CHEMBL2062435, “Synthesis and in vitro antibacterial activity of gemifloxacin derivatives containing a substituted benzyloxime moiety” (2012)
